Assay results published in ChEMBL document CHEMBL1141803, “Floratheasaponins A-C, acylated oleanane-type triterpene oligoglycosides with anti-hyperlipidemic activities from flowers of the tea plant (Camellia sinensis)” (2005).

Assays:
Format in all cases: functional
Mus musculus [1] = assay: Antihyperlipidemic activity in olive oil-treated ddY mouse assessed as serum triglyceride level at 50 mg/kg, po after 6 hrs
Summary of the method: (§1)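 Male ddY mice (25-30 g) kept at 23 ± 2 °C on standard chow, fasted 24-26 h with free access to water, conscious. Test sample given orally; olive oil (5 mL/kg, p.o.) given 30 min later. Blood drawn from the infraorbital venous plexus 2, 4 and 6 h after olive oil. Serum TG measured enzymatically (triglyceride E test). Means ± SEM, n = 5-12 per group.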

Mus musculus [2] = assay: Antihyperlipidemic activity in olive oil-treated ddY mouse assessed as serum triglyceride level at 100 mg/kg, po after 2 hrs; summary of the method: as §1
Mus musculus [3] = assay: Antihyperlipidemic activity in olive oil-treated ddY mouse assessed as serum triglyceride level at 50 mg/kg, po after 4 hrs; summary of the method: as §1
Mus musculus [4] = assay: Antihyperlipidemic activity in olive oil-treated ddY mouse assessed as serum triglyceride level at 100 mg/kg, po after 4 hrs; summary of the method: as §1
Mus musculus [5] = assay: Antihyperlipidemic activity in olive oil-treated ddY mouse assessed as serum triglyceride level at 50 mg/kg, po after 2 hrs; summary of the method: as §1
Mus musculus [6] = assay: Antihyperlipidemic activity in olive oil-treated ddY mouse assessed as serum triglyceride level at 100 mg/kg, po after 6 hrs; summary of the method: as §1
Mus musculus [7] = assay: Antihyperlipidemic activity in olive oil-treated ddY mouse assessed as serum triglyceride level at 500 mg/kg, po after 6 hrs; summary of the method: as §1
Mus musculus [8] = assay: Antihyperlipidemic activity in olive oil-treated ddY mouse assessed as serum triglyceride level at 250 mg/kg, po after 6 hrs; summary of the method: as §1
Mus musculus [9] = assay: Antihyperlipidemic activity in olive oil-treated ddY mouse assessed as serum triglyceride level at 125 mg/kg, po after 4 hrs; summary of the method: as §1
Mus musculus [10] = assay: Antihyperlipidemic activity in olive oil-treated ddY mouse assessed as serum triglyceride level at 250 mg/kg, po after 2 hrs; summary of the method: as §1
Mus musculus [11] = assay: Antihyperlipidemic activity in olive oil-treated ddY mouse assessed as serum triglyceride level at 125 mg/kg, po after 6 hrs; summary of the method: as §1
Mus musculus [12] = assay: Antihyperlipidemic activity in olive oil-treated ddY mouse assessed as serum triglyceride level at 125 mg/kg, po after 2 hrs; summary of the method: as §1
Mus musculus [13] = assay: Antihyperlipidemic activity in olive oil-treated ddY mouse assessed as serum triglyceride level at 500 mg/kg, po after 2 hrs; summary of the method: as §1
Mus musculus [14] = assay: Antihyperlipidemic activity in olive oil-treated ddY mouse assessed as serum triglyceride level at 500 mg/kg, po after 4 hrs; summary of the method: as §1
Mus musculus [15] = assay: Antihyperlipidemic activity in olive oil-treated ddY mouse assessed as serum triglyceride level at 250 mg/kg, po after 4 hrs; summary of the method: as §1
Mus musculus [16] = assay: Antihyperlipidemic activity in olive oil-treated ddY mouse assessed as serum triglyceride level at 25 mg/kg, po after 2 hrs; summary of the method: as §1
Mus musculus [17] = assay: Antihyperlipidemic activity in olive oil-treated ddY mouse assessed as serum triglyceride level at 25 mg/kg, po after 4 hrs; summary of the method: as §1
Mus musculus [18] = assay: Antihyperlipidemic activity in olive oil-treated ddY mouse assessed as serum triglyceride level at 25 mg/kg, po after 6 hrs; summary of the method: as §1
Mus musculus [19] = assay: Antihyperlipidemic activity in olive oil-treated ddY mouse assessed as serum triglyceride level at 12.5 mg/kg, po after 6 hrs; summary of the method: as §1
Mus musculus [20] = assay: Antihyperlipidemic activity in olive oil-treated ddY mouse assessed as serum triglyceride level at 12.5 mg/kg, po after 4 hrs; summary of the method: as §1
Mus musculus [21] = assay: Antihyperlipidemic activity in olive oil-treated ddY mouse assessed as serum triglyceride level at 6.25 mg/kg, po after 6 hrs; summary of the method: as §1
Mus musculus [22] = assay: Antihyperlipidemic activity in olive oil-treated ddY mouse assessed as serum triglyceride level at 6.25 mg/kg, po after 4 hrs; summary of the method: as §1
Mus musculus [23] = assay: Antihyperlipidemic activity in olive oil-treated ddY mouse assessed as serum triglyceride level at 6.25 mg/kg, po after 2 hrs; summary of the method: as §1
Mus musculus [24] = assay: Antihyperlipidemic activity in olive oil-treated ddY mouse assessed as serum triglyceride level at 12.5 mg/kg, po after 2 hrs; summary of the method: as §1

Structure (SMILES)	Activity (Mus musculus [1])	Activity (Mus musculus [2])	Activity (Mus musculus [3])	Activity (Mus musculus [4])	Activity (Mus musculus [5])	Activity (Mus musculus [6])	Activity (Mus musculus [16])	Activity (Mus musculus [17])	Activity (Mus musculus [18])	also measured
CC1(C)C[C@H]2C3=CC[C@@H]4[C@@]5(C)CC[C@H](O[C@@H]6O[C@H](C(=O)O)[C@@H](O)[C@H](O[C@@H]7OC[C@H](O)[C@H](O)[C@H]7O[C@@H]7OC[C@@H](O)[C@H](O)[C@H]7O)[C@H]6O[C@@H]6O[C@H](CO)[C@H](O)[C@H](O)[C@H]6O)[C@@](C)(C=O)C5CC[C@@]4(C)[C@]3(C)C[C@@H](O)[C@@]2(CO)[C@@H](O)[C@@H]1O (stereo partly drawn)	332.3 mg/dL	440.8 mg/dL	410.5 mg/dL	363.2 mg/dL	468.7 mg/dL	314.3 mg/dL				
C/C=C\C(=O)O[C@H]1[C@H](O)[C@]2(COC(C)=O)[C@H](O)C[C@]3(C)C(=CC[C@@H]4[C@@]5(C)CC[C@H](O[C@@H]6O[C@H](C(=O)O)[C@@H](O)[C@H](O[C@@H]7OC[C@H](O)[C@H](O)[C@H]7O[C@@H]7OC[C@@H](O)[C@H](O)[C@H]7O)[C@H]6O[C@@H]6O[C@H](CO)[C@H](O)[C@H](O)[C@H]6O)[C@@](C)(C=O)C5CC[C@]43C)[C@@H]2CC1(C)C (stereo partly drawn) [THEASAPONIN E2]	361.3 mg/dL	509.4 mg/dL	507.5 mg/dL	507 mg/dL	552.9 mg/dL	396.4 mg/dL				
CCOC(=O)C(C)(C)Oc1ccc(Cl)cc1 [CLOFIBRATE]										Activity (Mus musculus [7]): 373.5 mg/dL; Activity (Mus musculus [8]): 443.3 mg/dL; Activity (Mus musculus [9]): 295 mg/dL; Activity (Mus musculus [10]): 441.2 mg/dL; Activity (Mus musculus [11]): 333.4 mg/dL; Activity (Mus musculus [12]): 377.5 mg/dL; Activity (Mus musculus [13]): 318.2 mg/dL; Activity (Mus musculus [14]): 239.7 mg/dL; Activity (Mus musculus [15]): 340.5 mg/dL
C/C=C\C(=O)O[C@H]1[C@H](OC(C)=O)[C@]2(CO)[C@H](O)C[C@]3(C)C(=CC[C@@H]4[C@@]5(C)CC[C@H](O[C@@H]6O[C@H](C(=O)O)[C@@H](O)[C@H](O[C@@H]7OC[C@H](O)[C@H](O)[C@H]7O[C@@H]7OC[C@@H](O)[C@H](O)[C@H]7O)[C@H]6O[C@@H]6O[C@H](CO)[C@H](O)[C@H](O)[C@H]6O)[C@@](C)(C=O)C5CC[C@]43C)[C@@H]2CC1(C)C (stereo partly drawn) [THEASAPONIN E1]	267.2 mg/dL	342.3 mg/dL	312.2 mg/dL	389.5 mg/dL	373.9 mg/dL	294.9 mg/dL	578.5 mg/dL	430.7 mg/dL	233.9 mg/dL	
C/C=C\C(=O)O[C@H]1[C@H](OC(C)=O)[C@]2(CO)[C@H](O)C[C@]3(C)C(=CC[C@@H]4[C@@]5(C)CC[C@H](O[C@@H]6O[C@H](C(=O)O)[C@@H](O)[C@H](O[C@@H]7OC[C@H](O)[C@H](O)[C@H]7O[C@@H]7OC[C@@H](O)[C@H](O)[C@H]7O)[C@H]6O[C@@H]6O[C@H](CO)[C@H](O)[C@H](O)[C@H]6O)C(C)(C)C5CC[C@]43C)[C@@H]2CC1(C)C (stereo partly drawn) [FLORATHEASAPONIN A]	256.8 mg/dL	158.3 mg/dL	392.9 mg/dL	242 mg/dL	387.4 mg/dL	322.3 mg/dL	411 mg/dL	251.8 mg/dL	135.7 mg/dL	
CCCCCCCCCCC[C@@H](C[C@@H]1OC(=O)[C@H]1CCCCCC)OC(=O)[C@H](CC(C)C)NC=O [ORLISTAT]							158.9 mg/dL	132.2 mg/dL	140.1 mg/dL	Activity (Mus musculus [19]): 189.7 mg/dL; Activity (Mus musculus [20]): 176 mg/dL; Activity (Mus musculus [21]): 155.6 mg/dL; Activity (Mus musculus [22]): 179.3 mg/dL; Activity (Mus musculus [23]): 266.4 mg/dL; Activity (Mus musculus [24]): 187.9 mg/dL
